The list is not random: actives were taken first. Their share in the collection is about 3.7%.
KCNK9 inh – human KCNK9 channel inhibition | actives 1.2% (n = 310,000) | B-score at 10 µM | Q9NPC2 | HEK293 KCNK9, FluxOR thallium flux fluorescence; hits give low values;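 active = ratio B-score over 3 SD below the library mean, with starting fluorescence within 5 SD of its mean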;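 note: negative B-score means less thallium flux so channel inhibition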
Kir21 block – blocks the mouse Kir2.1 inward-rectifier potassium channel | P35561 | B-score at 10 µM | actives 0.85% (n = 310,000) | HEK293-Kir2.1, FluxOR thallium flux fluorescence; hits give low values | AID 1672;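 active = fluorescence ratio B-score at or below minus 3 SD of library scores, with starting-brightness B-score within 2 SD, cut at about -4.2 in these data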;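 note: channel flux triggered by added potassium and thallium sulfate stimulus; B-score of peak minus minimum fluorescence over baseline after thallium stimulus; more negative B-score means stronger Kir2.1 block with less thallium influx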
hERG protect – compounds protecting human hERG from proarrhythmic drug block; CHO-hERG, FluxOR thallium flux, dofetilide IC70 present; AID 1511; actives 0.51% (n = 310,000); activation (rescue from dofetilide block), less the hit threshold, % at 10 µM;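 active = activation above the mean of controls blocked by dofetilide plus 5 SD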;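 note: thallium influx through hERG after potassium depolarization seen as dye fluorescence rise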
KCNQ1 pot – potentiators or activators of human KCNQ1 potassium channel. CHO-K1 KCNQ1, thallium flux FluxOR fluorescence; hits give high values. B-score at 10 µM. actives 0.35% (n = 310,000). AID 2648;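 active = fluorescence ratio B-score, a plate-corrected score, at least three library SD, with initial intensity B-score within 5 SD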
Target sequence (P51787 whole entry, looked up): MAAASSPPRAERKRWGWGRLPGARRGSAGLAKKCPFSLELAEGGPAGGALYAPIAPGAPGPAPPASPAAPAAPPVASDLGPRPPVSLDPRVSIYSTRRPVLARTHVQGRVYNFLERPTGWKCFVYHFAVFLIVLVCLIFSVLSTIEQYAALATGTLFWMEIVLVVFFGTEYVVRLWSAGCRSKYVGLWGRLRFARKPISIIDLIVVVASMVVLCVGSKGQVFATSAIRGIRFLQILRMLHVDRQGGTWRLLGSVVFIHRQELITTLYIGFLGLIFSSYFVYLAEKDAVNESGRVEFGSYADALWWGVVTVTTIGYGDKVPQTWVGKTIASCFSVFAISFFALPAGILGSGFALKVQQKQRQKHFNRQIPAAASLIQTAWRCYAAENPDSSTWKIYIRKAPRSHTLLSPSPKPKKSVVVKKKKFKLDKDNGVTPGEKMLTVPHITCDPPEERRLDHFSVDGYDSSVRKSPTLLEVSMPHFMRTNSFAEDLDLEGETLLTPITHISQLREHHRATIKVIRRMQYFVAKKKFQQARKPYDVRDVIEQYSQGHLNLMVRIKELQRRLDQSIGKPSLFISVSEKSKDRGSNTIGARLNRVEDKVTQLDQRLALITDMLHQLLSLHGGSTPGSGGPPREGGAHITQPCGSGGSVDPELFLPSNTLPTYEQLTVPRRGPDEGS
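Medium – assay buffer, equal DMSO in all wells · Material – CHO-K1 cell line with stable KCNQ1 potassium channel expression · Signal – kinetic FluxOR thallium fluorescence, 10-s 1-Hz baseline, 110-s post-stimulus read · Compound – single concentration per compound, DMSO matched to controls · Schedule – 37 °C overnight plating, 90-min dark dye load, 20-min compound pretreatment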
KCNQ1 inh – inhibitors of human KCNQ1 potassium channel; B-score at 10 µM; CHO-K1 KCNQ1, FluxOR thallium flux fluorescence; hits give high values; actives 1.3% (n = 310,000); AID 2642;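 active = compounds whose thallium flux B-score, printed positive for inhibition, exceeds three library SD while starting fluorescence stays within three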;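 note: channel opened by potassium depolarization with thallium stimulus after 20 min compound exposure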
KCNK3 block – human KCNK3 channel inhibition, primary screen | CHO-KCNK3 thallium flux, FluxOR fluorescence; hits give low values | AID 602410 | B-score at 10 µM | actives 0.84% (n = 340,000) | O14649;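 active = B-score under library mean minus 4 SD, starting fluorescence ratio at most library mean plus 5 SD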;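 note: more negative B-score means stronger inhibition of thallium flux through KCNK3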
KCNK9 inh conf – human KCNK9 inhibitor confirmation; shares compounds with KCNK9 inh; HEK293 KCNK9 cells, FluxOR thallium flux fluorescence; inhibition, % at 10 µM; actives 43% (n = 4,900); AID 492992;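 active = thallium signal inhibited by more than 5 SD of the compound-free buffer control wells, on both duplicate plates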;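 note: 0% = assay buffer control wells without compound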
Kir2-1 spec – mouse Kir2.1 off-target activity of KCNK9 modulators; shares compounds with KCNK9 inh; Kir2.1 cells, FluxOR thallium flux fluorescence; inhibition, % at 10 µM; actives 4% (n = 4,900);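 active = thallium signal drop more than 5 SD beyond the mean of the no-compound control wells, seen in both duplicate plates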;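 note: signal is fluorescence rise after thallium addition divided by baseline fluorescence; plate controls were assay buffer only for no effect and full block by chlorpromazine control for full effect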
HEK293 Tl ctr – non-induced cell nonspecific activity of KCNK9 modulators; non-induced KCNK9-HEK293, FluxOR thallium flux; inhibition, % at 10 µM; actives 40% (n = 4,900); shares compounds with KCNK9 inh;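 active = thallium signal drop beyond 5 SD of the untreated control mean, on both duplicate plates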;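 note: plate controls were buffer only IC0 wells for no effect and SID17386958 at its maximal inhibitory level for full effect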
Starred values were filed as active, the others as inactive; i = inactive; x = no result shown.

SMILES	KCNK9 inh	Kir21 block	hERG protect	KCNQ1 pot	KCNQ1 inh	KCNK3 block	KCNK9 inh conf	Kir2-1 spec	HEK293 Tl ctr
CCCCCn1c(=O)[nH]c2cc(C(=O)NCCc3ccc(OC)c(OC)c3)ccc2c1=O	i	-1.2	-14	i	i	i	x	x	x
Cn1cc(CN2CCN(c3ccc(Cl)cn3)CC2)c(-c2ccccc2F)n1	i	1.9	-16	i	i	i	i	i	i
COc1ccc2ccccc2c1CN1CCN(Cc2ccccc2)CC1	i	-3	-17	i	i	i	i	i	i
CC(=O)Nc1ccc(OCC(O)Cn2cncn2)cc1 (stereo not drawn)	i	-1.8	-4	i	i	i	x	x	x
COC(=O)c1ccccc1NC(=O)CN(C)Cc1ccccc1	-9.9*	-1.6	-7	i	i	i	39%*	i	38%*
O=C(COc1ccc([N+](=O)[O-])cc1)N(C1CCCCC1)C1CCS(=O)(=O)C1 (stereo not drawn)	i	-0.12	-15	i	i	i	x	x	x
CC(C)N(Cc1ccccc1)C(=O)CCc1ccccc1	i	-2.8	-6	i	i	i	i	i	i
CC1CC(C)CN(C(=O)c2ccc(S(=O)(=O)N3CC(C)CC(C)C3)cc2)C1 (stereo not drawn)	i	-0.82	-6	i	i	i	i	i	i
CCCCc1cc(O)c(CCCC)c(O)c1	-12*	-1.3	-3	i	i	i	64%*	i	36%*
COc1ccc(NS(=O)(=O)c2cc(NC(=O)CCSc3ccccc3)ccc2OC)cc1	i	0.11	1	i	i	i	i	i	i
CNc1nnc(CSc2nc(C)cc(C)n2)s1	i	1.2	-5	i	i	i	36%*	i	i
CC1CCN(Cc2c(C(=O)N/N=C/c3ccc(C(C)C)cc3)nnn2-c2nonc2N)CC1	i	0.19	-13	i	i	i	x	x	x
COC(=O)c1ccccc1NC(=O)CN1CCCCCC1	i	1.1	-3	i	i	i	x	x	x
COc1cc(C2c3[nH]c4ccccc4c3C[C@H]3C(=O)N(C4CC4)CC(=O)N23)ccc1OC(C)C (stereo partly drawn)	i	2.1	-1	i	i	i	x	x	x
CCOc1ccc(NC(=O)CN(C)C(=O)c2cccnc2Sc2ccccc2Cl)cc1OCC	i	0.67	-17	i	i	i	x	x	x
O=C(/C=C/c1cccs1)c1cc(Br)ccc1OC(=O)N1CCOCC1	-9.8*	0.64	-3	i	i	i	30%*	i	23%*
CCCN1CCN(C(=S)Nc2sc(CC)cc2C(=O)OC)CC1	i	-1.3	-13	i	i	i	i	i	i
CCCc1nc(SCC(=O)N2c3ccccc3CC2C)c2c(C)c(C)sc2n1 (stereo not drawn)	i	-0.37	-7	i	i	i	i	i	i
CCCN(CCC)S(=O)(=O)c1ccc2c(c1)CCCN2C(C)=O	i	-3.2	1	i	i	i	x	x	x
CCn1c(C)c(C(C)=O)c(N2CCN(C(c3ccccc3)c3ccccc3)CC2)nc1=S	-9.1*	0.76	-18	i	i	i	i	i	i
COc1ccccc1/C=C/C=N/n1c(-c2ccc(Cl)cc2)n[nH]c1=S	i	0.04	-6	i	i	i	i	i	i
Cc1cccc(C(=O)OCCN2CCOCC2)c1	i	0.05	-2	i	i	i	x	x	x
COc1ccc(CNC(=O)CN(c2ccc(C)cc2)S(=O)(=O)c2c(C)nn(C)c2C)cc1	i	1.5	-6	i	i	i	x	x	x
Cc1onc(-c2c(F)cccc2Cl)c1C(=O)OCC(=O)NC(c1ccccc1)c1ccccc1	-8.3*	0.06	-12	i	i	i	25%*	i	29%*
CCOc1ccccc1NC(=O)COC(=O)c1cccc(-c2ccc(OC(C)=O)cc2)c1	-10*	-2.2	-9	i	i	i	i	i	32%*
SMILES	KCNK9 inh	Kir21 block	hERG protect	KCNQ1 pot	KCNQ1 inh	KCNK3 block	KCNK9 inh conf	Kir2-1 spec	HEK293 Tl ctr
CC(C)CC(=O)Nc1nnc(CSCc2ccc(F)cc2)s1	i	-2	-1	i	i	i	x	x	x
Cc1ccc(N=c2ssnc2Cl)cc1	i	0.09	-14	i	i	i	x	x	x
O=C(c1ccccc1)c1ccccc1NC(=O)C1CCCN1Cc1ccccc1 (stereo not drawn)	-9.5*	0.42	-11	i	i	i	58%*	i	38%*
COc1ccc(NC(=O)CN(C)C(=O)C2=NN(c3ccccc3)C(=O)CC2)cc1	x	x	x	x	x	i	x	x	x
COc1cccc(COc2ccc3ccc(=O)oc3c2)c1	i	-0.13	-7	i	i	i	x	x	x
COc1ccc(-n2nc(C(=O)NCC(=O)N3CCC(C)CC3)c3ccccc3c2=O)cc1Cl	i	0.5	-8	i	i	i	i	i	i
O=[N+]([O-])c1ccc(O)c(-c2nc(-c3ccccc3)c(-c3cccs3)[nH]2)c1	i	1.6	-19	i	i	i	x	x	x
COc1ccccc1C(=O)NC(=O)COC(=O)c1ccc([N+](=O)[O-])cc1Cl	i	0.03	-11	i	i	i	x	x	x
COc1ccccc1CNC(=O)c1ccccc1OCc1ccc(F)cc1	-8.8*	-6.5*	-14	i	i	i	70%*	39%*	28%*
CCOc1cc(/C=N/NC(=O)CN2CCCCC2)ccc1OCc1ccccc1	i	-2	-10	i	i	i	x	x	x
CCN(CC(=O)Nc1ccc2c(c1)OCCO2)C(=O)c1ccc(CS(C)(=O)=O)cc1	x	x	x	x	x	i	x	x	x
CC1(C)Cc2ccccc2C(NNC(=O)c2ccc(Br)o2)=N1	i	-0.19	-13	i	i	i	x	x	x
CSc1ccc(C(=O)N2CCC(CCC(=O)NCc3ccc(F)cc3)CC2)cc1	i	-0.14	-8	i	i	i	x	x	x
CCOC(=O)COc1c(OC)cc(Cl)cc1C1Nc2ccccc2C(=O)N1c1ccc(F)cc1 (stereo not drawn)	-12*	2.1	0	i	i	i	64%*	i	41%*
CC(=O)c1cc(Cl)ccc1OCc1cccc(S(=O)(=O)N2CCOCC2)c1	i	-2.5	-22	i	i	i	x	x	x
CC[C@]1(C(=O)OC)[C@H]2C(=O)N(C)C(=O)[C@H]2[C@H]2CN=C(SCc3ccc(C)cc3)N21	x	x	x	x	x	i	x	x	x
Cc1cc(Nc2ccccc2)nn1C(=O)c1ccc([N+](=O)[O-])cc1	i	1.4	-2	i	i	i	x	x	x

From PubChem
